In ChEMBL document CHEMBL4732161, “Discovery of a novel family of FKBP12 "reshapers" and their use as calcium modulators in skeletal muscle under nitro-oxidative stress” (Eur J Med Chem, 2021):
The source made the active and inactive calls. No cut-off for these calls is given here.

Assays:
[1] = target: T1, RyR1/FKBP12 (Homo sapiens) (UniProt P21817+P62942); experiment: Stabilization of FKBP12/RyR1 protein-protein interaction in human 8220 myoblast-derived myotubes assessed as reversal of SIN1-induced intracellular calcium leakage at 150 nM preincubated for 12 hrs followed by SIN1 stimulation and measured after 6 hrs by fura-2 AM dye based fluorescence assay relative to control; details: Myotube, time 18.0 hrs
In short: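 Immortalized human 8220 myoblasts differentiated 9 days into myotubes, pretreated with compounds at 150 nM for 12 h, then stressed with 5 mM SIN1 for 6 h. Loaded with Fura-2AM ([…]) plus 0.02% pluronic acid, 30 min, 37 °C; calcium from 340/380 nm excitation ratio. Six replicates, ≥4 images each; recovery score = (treated − untreated)/(control − untreated) × 100.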

[2] = target: T1, RyR1/FKBP12 (Homo sapiens); experiment: Effect on FKBP12/RyR1 protein-protein interaction in human myotubes by in situ proximity ligation assay; details: Myotube
In short: (§1)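 Human myotubes 7–9 days into differentiation, treated at 150 nM, then 5 mM SIN1 for 30 min; PFA-fixed, anti-RyR1 mouse mAb overnight, Duolink orange PLA, MyHC-FITC and DAPI counterstain. Co-localization spots quantified as % of untreated control; 11–15 fields from 3–4 cultures, ≥8 myotubes per field; one-way ANOVA with Dunnett's test.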

[3] = target: T2, Peptidyl-prolyl cis-trans isomerase FKBP1A (Homo sapiens, UniProt P62942); experiment: Binding affinity to FKBP12 (unknown origin) expressed in HEK293 cells co-expressing FRB assessed as inhibition of rapamycin-induced FKBP12-FRB dimerization measured after 25 mins by nano-glo live cell reagent based luminescence assay
T2 sequence (P62942 whole entry): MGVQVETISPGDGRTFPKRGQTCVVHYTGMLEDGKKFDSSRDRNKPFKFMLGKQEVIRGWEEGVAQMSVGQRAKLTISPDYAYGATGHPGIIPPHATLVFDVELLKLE

[4] = target: T1, RyR1/FKBP12 (Homo sapiens); experiment: Stabilization of FKBP12/RyR1 protein-protein interaction in human myotubes assessed as reversal of SIN1-induced reduction in FKBP12/RyR1 co-localization at 150 nM by in situ proximity ligation assay relative to control; design: scale not given: the % may be the effect or the level left; details: Myotube; in short: as §1
[5] = target: T2, Peptidyl-prolyl cis-trans isomerase FKBP1A; experiment: Binding affinity to FKBP12 (unknown origin) expressed in HEK293 cells co-expressing FRB assessed as induction of FKBP12-FRB dimerization at […] measured for 15 mins by nano-glo live cell reagent based luminescence assay
In short: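 HEK293 cells on poly-D-lysine, transfected with FRB-LgBiT and FKBP-SmBiT vectors (12.5 ng/mL each); assayed 20–24 h later in CO2-independent medium with Nano-Glo Live Cell Reagent at 37 °C. Compound added alone at […]; dimerization luminescence (RLU) followed over time, each addition recorded 15 min.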

[6] = target: T1, RyR1/FKBP12 (Homo sapiens); experiment: Stabilization of FKBP12/RyR1 protein-protein interaction in human myotubes assessed as reversal of SIN1-induced reduction in FKBP12/RyR1 co-localization by measuring increase in FKBP12/RyR1 co-localization at 150 nM by in situ proximity ligation assay relative to control; assay type: tissue-based; design: scale not given: the % may be the effect or the level left; details: Myotube; in short: as §1

Row | SMILES | Activity [1] | also measured
1 | Cc1ccc(SCCc2cn(CC(=O)O)nn2)cc1 | < 90% | 
2 | CC(C)(C)OC(=O)NCCCC[C@@H](C(=O)O)n1cc(CSc2cccc(Cl)c2)nn1 | inactive | 
3 | COc1cccc(SCc2cn(CC(=O)O)nn2)c1 | < 90% | Activity [2]: inactive; IC50 [3]: 3.32 µM; Activity [4]: 46%; Activity [5]: inactive
4 | O=C(O)[C@@H](Cc1ccc(O)cc1)n1cc(CSc2cccc(C(F)(F)F)c2)nn1 | Active | 
5 | COc1cccc(SCc2cn([C@H](Cc3ccccc3)C(=O)O)nn2)c1 | Active | 
6 | O=C(O)[C@@H](Cc1ccccc1)n1cc(CSc2cccc(C(F)(F)F)c2)nn1 | inactive | 
7 | COc1cccc(SCc2cn(C(C)(C)C(=O)O)nn2)c1 | < 90% | 
8 | O=C(O)Cn1cc(CSc2c(F)c(F)cc(F)c2F)nn1 | < 90% | 
9 | COc1cccc(SCc2cn([C@H](CC(C)C)C(=O)O)nn2)c1 | Active | 
10 | O=C(O)Cn1cc(CSc2cccc(Cl)c2)nn1 | inactive | 
11 | O=C(O)[C@H](Cc1ccc(O)cc1)n1cc(CSc2cccc(C(F)(F)F)c2)nn1 | inactive | 
12 | COc1ccc(SCc2cn(CC(=O)O)nn2)cc1 | < 90% | 
13 | COc1cccc(SCc2cn([C@@H](Cc3ccccc3)C(=O)O)nn2)c1 | Active | 
14 | O=C(O)Cn1cc(CSc2ccccc2)nn1 | < 90% | 
15 | CCC[C@H](C(=O)O)n1cc(CSc2cccc(OC)c2)nn1 | Active | 
16 | COc1ccc2c(c1)CN(C)CCS2 | Active | Activity [2]: inactive; Activity [4]: 56%; Activity [6]: 84%
